Assay outcomes deposited in PubChem BioAssay by Sanford-Burnham Center for Chemical Genomics.
In the library only some 1.5% were active in any assay of this set; here they are far more common.
CCR6 antag = CCR6 receptor antagonists, primary screen, cell-based, CHO-K1, luminescence, beta-arrestin, uHTS. CHO-K1 CCR6 PathHunter beta-arrestin, CCL20-stimulated. inhibition, % at 20 µM. 340,000 tested, 0.49% active. AID 493098, 2011;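 active = compounds whose inhibition of the agonist-driven luminescence signal at 20 µM reaches about 50%, limit read from the data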;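 note: cells stimulated with CCL20 at 14 nM final; plate controls were DMSO with CCL20 for no effect and DMSO without agonist for full effect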
APJ antagonist = antagonists of human apelin receptor APJ, primary screen, CHO-K1 cells, beta-arrestin complementation, luminescence; inhibition, % at 20 µM; AID 2521, 2010; 330,000 tested, 0.32% active; P35414;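 active = inhibition above about 40% at 20 µM, limit read from the data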;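 note: cells challenged with 10 nM apelin-13 agonist together with compound; plate controls were apelin-13 plus DMSO wells for no effect and DMSO wells lacking apelin-13 for full effect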
EBI2 block = EBI2 receptor antagonists, beta-arrestin recruitment, primary screen, cell-based, luminescence, 7a,25-OHC stimulation, uHTS; 7a,25-OHC stimulated; 360,000 tested, 0.81% active; G-protein coupled receptor 183 (Homo sapiens), P32249; inhibition, % at 5 µM; AID 651636, 2012; in the data active = inhibition above about 38%;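 note: enzyme fragment complementation signal reports receptor beta-arrestin coupling in cells; 0% = agonist plus DMSO wells and 100% = wells without agonist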
CXCR6 inh = CXCR6 receptor inhibitors, primary screen, cell-based, beta-arrestin, luminescence, CHO-K1 PathHunter, 1536-well; C-X-C chemokine receptor type 6 (Homo sapiens), O00574; 360,000 tested, 0.36% active; inhibition, % at 20 µM; AID 602244, 2012; in the data active = inhibition above about 34%, passing the limit was not always enough;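 note: antagonist mode with CXCL16 agonist at 10 nM final; 0% = 10 nM CXCL16 with DMSO and 100% = unstimulated wells without agonist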
Target sequence (O00574 whole entry, looked up): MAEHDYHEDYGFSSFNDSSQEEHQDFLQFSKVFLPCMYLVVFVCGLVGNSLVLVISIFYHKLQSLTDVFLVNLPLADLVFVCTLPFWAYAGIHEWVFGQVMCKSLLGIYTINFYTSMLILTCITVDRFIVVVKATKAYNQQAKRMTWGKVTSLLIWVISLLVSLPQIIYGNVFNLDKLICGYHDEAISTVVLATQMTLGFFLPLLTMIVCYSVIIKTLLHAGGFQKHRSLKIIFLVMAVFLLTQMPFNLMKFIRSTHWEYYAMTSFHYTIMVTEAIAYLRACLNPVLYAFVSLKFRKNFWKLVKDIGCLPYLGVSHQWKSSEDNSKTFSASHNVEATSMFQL
APJ agonist = agonists of human apelin receptor APJ, primary screen, CHO-K1 cells, PathHunter beta-arrestin, luminescence | activation, % at 20 µM | P35414 | 330,000 tested, 0.11% active | 0% DMSO wells, 100% apelin;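 active = activation more than six SD over the plate average, tested at 20 µM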;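 note: 0% = DMSO alone and 100% = apelin-13 at 10 nM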
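Test system: CHO-K1 APJ beta-arrestin complementation cell line. Amount: cell density 1000 per well. Controls: DMSO negative, 10 nM Apelin-13 positive. Signal: luminescent beta-gal fragment complementation, chemiluminescent substrate. Read-out basis: agonist-driven arrestin binding to APJ. Timing: compound stimulation 90 min at 25 °C, detection 60 min.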
APJ antag confirm = APJ antagonists blocking beta-arrestin recruitment, confirmation, cell-based, luminescence, single concentration, uHTS hits. shares compounds with APJ antagonist. antagonist mode. inhibition, % at 20 µM. 950 tested, 66% active. AID 2766, 2010; in the data active = inhibition above about 50%
Active calls of the source: *.

Results for CC1CCCCN1S(=O)(=O)c1ccc(C(=O)N(CCCN(C)C)c2nc3ccc(Br)cc3s2)cc1 (configuration not stated) ?
CCR6 antag: 16; APJ antagonist: 48*; EBI2 block: -12; CXCR6 inh: -11; APJ agonist: 18; APJ antag confirm: 37

How did O=c1c2cc([N+](=O)[O-])cc([N+](=O)[O-])c2[nH]n1-c1ccccc1 do in these assays?
CCR6 antag: 56*; APJ antagonist: 41*; EBI2 block: 10; CXCR6 inh: 39; APJ agonist: -9; APJ antag confirm: 76*

Results for O=C(CCl)c1ccc2[nH]c(=O)oc2c1 ?
CCR6 antag: 7; APJ antagonist: 83*; EBI2 block: 2; CXCR6 inh: 8; APJ agonist: -14; APJ antag confirm: 20

Results for O=C(O)c1cccc(Nc2ccc([N+](=O)[O-])c3nonc23)c1 ?
CCR6 antag: 58*; APJ antagonist: 41*; EBI2 block: 9; CXCR6 inh: 36; APJ agonist: -6; APJ antag confirm: 78*

What do the screens show for `COc1ccc(NC(=O)NCCc2cccc(Cl)c2)cc1OC`?
CCR6 antag: 8; APJ antagonist: -8; EBI2 block: 3; CXCR6 inh: -2; APJ agonist: -1

How did O=C1c2cc(CO)cc(O)c2C(=O)c2c(O[C@@H]3OC(CO)[C@@H](O)[C@@H](O)[C@@H]3O)cccc21 (some centres not stated) do in these assays?
CCR6 antag: -5; APJ antagonist: -176; EBI2 block: -22; CXCR6 inh: -2; APJ agonist: -4

Results for COc1ccc(Nc2oc(COc3ccc(Cl)cc3)nc2C#N)cc1 ?
CCR6 antag: 11; APJ antagonist: 6; EBI2 block: 18; CXCR6 inh: -2; APJ agonist: 4

How did Cc1ccc(NC(=S)NNC(=O)c2ccc(N3CCOCC3)c([N+](=O)[O-])c2)cc1Cl do in these assays?
CCR6 antag: 31; APJ antagonist: 42*; EBI2 block: 3; CXCR6 inh: 35; APJ agonist: -7; APJ antag confirm: 63*

Results for CN(CCc1ccccc1)C(=O)c1ccc(NC(=O)Cc2cccc(NC(=O)C3CCN(C(=O)c4ccccc4)CC3)c2)cc1 ?
CCR6 antag: 11; EBI2 block: -4; CXCR6 inh: 0

How did Nc1[nH]c2cc([N+](=O)[O-])ccc2c1-c1ccccn1 do in these assays?
CCR6 antag: 49; APJ antagonist: 47*; EBI2 block: 20; CXCR6 inh: 34; APJ agonist: -7; APJ antag confirm: 100*

How did CN(Cc1ccccc1)C(=O)COc1cc(Cl)ccc1Cl do in these assays?
CCR6 antag: 20; APJ antagonist: 18; EBI2 block: 6; CXCR6 inh: -2; APJ agonist: 0

Results for CC(C)(C)OC(=O)N1CCC[C@H]1c1nnc(SCC(=O)Nc2cccc(Cl)c2)o1 ?
CCR6 antag: 8; APJ antagonist: 18; EBI2 block: -5; CXCR6 inh: -14; APJ agonist: 1

Results for CCOC(=O)c1c(NC(=O)c2ccco2)n(C2CCCCC2)c2nc3ccccc3nc12 ?
CCR6 antag: 42; APJ antagonist: 58*; EBI2 block: 19; CXCR6 inh: 23; APJ agonist: -19; APJ antag confirm: 9

What do the screens show for `CC([NH2+][O-])C(C)(C)NO` (configuration not stated)?
CCR6 antag: 51*; APJ antagonist: 47*; EBI2 block: 6; CXCR6 inh: 30; APJ agonist: -5; APJ antag confirm: 33

Results for O=C(N/N=C/c1ccc(O)c(O)c1)c1cccc(S(=O)(=O)N2CCCCC2)c1 ?
CCR6 antag: 2; APJ antagonist: 1; EBI2 block: 0; CXCR6 inh: 0; APJ agonist: -1

How did CC1(C)S[C@@H]2C(C(=O)OCc3ccccc3)NC(=O)N2C1C(=O)OCc1ccccc1 (some centres not stated) do in these assays?
CCR6 antag: 18; APJ antagonist: -3; EBI2 block: 3; CXCR6 inh: -3; APJ agonist: -3

What do the screens show for `CCOc1cccc2sc(N(CCCN(C)C)C(=O)c3ccc(S(=O)(=O)N4CCc5ccccc5C4)cc3)nc12`?
CCR6 antag: 10; APJ antagonist: -35; EBI2 block: 2; CXCR6 inh: 6; APJ agonist: 9

How did COc1ccccc1NC(=O)COC(=O)c1ccc2ccccc2n1 do in these assays?
CCR6 antag: 5; APJ antagonist: -5; EBI2 block: -3; CXCR6 inh: -4; APJ agonist: -2

How did CCOc1cc2[nH]c(=O)n(CCCCC(=O)N3CCCCCC3)c(=O)c2cc1OCC do in these assays?
CCR6 antag: 11; APJ antagonist: 44*; EBI2 block: 1; CXCR6 inh: -2; APJ agonist: 3; APJ antag confirm: 1

Results for Cc1ccc(NC2=C(Cl)C(=O)c3ccccc3C2=O)cc1 ?
CCR6 antag: 46; EBI2 block: 30; CXCR6 inh: 7

What do the screens show for `O=C(COC(=O)c1ccc(Br)o1)c1ccc(S(=O)(=O)N2CCCCC2)cc1`?
CCR6 antag: 64*; APJ antagonist: 68*; EBI2 block: 30; CXCR6 inh: 44*; APJ agonist: -12; APJ antag confirm: 90*

How did C#CCNC(=O)C(C)c1ncc(C(F)(F)F)cc1Cl (configuration not stated) do in these assays?
CCR6 antag: 10; APJ antagonist: 12; EBI2 block: -1; CXCR6 inh: -2; APJ agonist: -2

What do the screens show for `Cc1cc(NC(=O)CSc2nc3sc4c(c3c(=O)n2C)CCCC4)no1`?
CCR6 antag: -9; APJ antagonist: -2; EBI2 block: 2; CXCR6 inh: 5; APJ agonist: -1

Results for Fc1cc2ncn(Cc3ccccc3)c2cc1F ?
CCR6 antag: 1; APJ antagonist: 61*; EBI2 block: -6; CXCR6 inh: -4; APJ agonist: -4; APJ antag confirm: -23

What do the screens show for `COc1cccc(C(C(=O)NCc2ccccc2)N2CCN(C(=O)C3CCCO3)CC2)c1OC` (configuration not stated)?
EBI2 block: 0

Results for O=C(NNC(=S)Nc1ccc(Cl)cc1Cl)c1ccc(N2CCOCC2)c([N+](=O)[O-])c1 ?
CCR6 antag: 27; APJ antagonist: 40*; EBI2 block: 9; CXCR6 inh: 25; APJ agonist: -5; APJ antag confirm: 62*

Results for O=C(CNC1CCCCCC1)c1cccs1 ?
CCR6 antag: 33; APJ antagonist: 67*; EBI2 block: -2; CXCR6 inh: 1; APJ agonist: -11; APJ antag confirm: 48
